According to ChEMBL document CHEMBL1148398, “Design, synthesis, and biological evaluation of thio-containing compounds with serum HDL-cholesterol-elevating properties” (2004):

Assays:
Assay type in all cases: functional
[1] = system: Rattus norvegicus; assay: Percent change in total plasma cholesterol following oral administration of compound in normal chow-fed rats at 100 mg/kg/day for 4 days
Procedure, shortened: (§1)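 Chow-fed male Sprague–Dawley CD rats, 60–80 g, gavaged 100 mg/kg/day for 4 days in 1.3% Tween 80/0.25% CMC. Fasted overnight, bled 24 h after the last dose. Total cholesterol and glycerol-blanked triglycerides read enzymatically; lipoproteins by FPLC with cholesterol per fraction. % change versus control; six per group, p < 0.05.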

[2] = system: Rattus norvegicus; assay: Percent change in total plasma cholesterol in hypercholesterolemic rats dosed at 100 mg/kg/day for 8 days
[3] = system: Rattus norvegicus; assay: Percent change in high-density lipoprotein cholesterol following oral administration of compound in normal chow-fed rats at 100 mg/kg/day for 4 days; procedure, shortened: as §1
[4] = system: Rattus norvegicus; assay: Percent change in high-density lipoprotein cholesterol in hypercholesterolemic rats dosed at 100 mg/kg/day for 8 days
[5] = system: Rattus norvegicus; assay: Percent change in low-density lipoprotein cholesterol following oral administration of compound in normal chow-fed rats at 100 mg/kg/day for 4 days; procedure, shortened: as §1
[6] = system: Rattus norvegicus; assay: Percent change in triglycerides in hypercholesterolemic rats at a dose of 100 mg/kg/day for 8 days
[7] = system: Rattus norvegicus; assay: Percent change in very low-density lipoprotein cholesterol following oral administration of compound in normal chow-fed rats at 100 mg/kg/day for 4 days; procedure, shortened: as §1
[8] = system: Rattus norvegicus; assay: Percent change in triglycerides following oral administration of compound in normal chow-fed rats at 100 mg/kg/day for 4 days; procedure, shortened: as §1

Structure (SMILES) | Change [1] | Change [2] | Change [3] | Change [4] | Change [5] | Change [6] | Change [7] | Change [8]
C#CCN1CC(=O)N(c2c(C)cccc2C)C1=S | 98% | -15% | 85.1% | 325% | 27.9% | 0% | -23% | -48.5%
CCN1C(=O)C(=O)N(c2c(C)cccc2C)C1=S | 138.2% | -21% | 114.4% | 186% | 73.2% | -48% | 409.7% | -32.8%
CC(C)c1ccccc1N1C(=O)CON(C)C1=S | 92.4% | 0% | 98.2% | 95% | 32.1% | -16% | -8.3% | -52.7%
CN1CC(=O)N(c2cccnc2)C1=S | – | -11.4% | – | 29% | – | 150% | – | –
CCN1CC(=O)N(c2cc(F)ccc2C)C1=S | 95.2% | 35% | 102.4% | 112% | 14% | -36% | 131.6% | -6.3%
CN1OCC(=O)N(c2ccc(Oc3ccccc3)cc2)C1=S | -13% | -25% | 0% | 102% | -20.5% | -43% | -9.1% | -20.5%
CCN1C(=S)N(c2ccc(F)cc2)C(=O)C1c1ccccc1 (stereo not given) | – | 31% | – | 67% | – | 35% | – | –
CCN1C(=O)C(=O)N(c2cc(Cl)ccc2C)C1=S | 123.4% | 32% | 87.6% | 242% | 71.9% | -22% | 67.3% | –
CCN1C(=S)N(c2cc(Cl)ccc2C)C(=O)C1c1ccccc1 (stereo not given) | – | 60% | – | 187% | – | 76% | – | –
CCN1C(=S)N(c2c(C)cccc2C)C(=O)C1(C)C | – | 13% | – | -2% | – | 17% | – | –
COC(=O)CCN1CC(=O)N(c2ccc(Cl)cc2C)C1=S | – | 14% | – | 27% | – | -32% | – | –
Cc1cccc(Cl)c1N1C(=O)CN(C)C1=S | 71.2% | 17% | 75.7% | 84% | 0% | -56% | 89.4% | -37.9%
CN1OCC(=O)N(c2cccc3c2CCC3)C1=S | 78.5% | -2% | 81.8% | 192% | 42.3% | -26% | 68% | -31.2%
CCc1cccc(C(C)C)c1N1C(=O)CCN(CC)C1=S | – | 2% | – | 34% | – | -11% | – | –
Cc1cccc(Cl)c1N1C(=O)CN(c2ccccc2)C1=S | – | 2.2% | – | 39% | – | 16% | – | –
CN1CC(=O)N(C(c2ccccc2)c2ccccc2)C1=S | – | 3.4% | – | 57% | – | 92% | – | –
C=CCN1CC(=O)N(c2c(C)cccc2C)C1=S | 86% | -5% | 120.4% | 177% | -18.8% | -45% | -45.8% | -29.9%
CCN1CC(=O)N(c2ccccc2C(F)(F)F)C1=S | 67.2% | 18% | 103.5% | 116% | -13.3% | 35% | 52.6% | -6.3%
CCN1CC(=O)N(c2cc(Cl)ccc2OC)C1=S | – | 24% | – | 39% | – | 51% | – | –
CCN1CCC(=O)N(c2c(Cl)cccc2Cl)C1=S | – | 42% | – | 16% | – | -6% | – | –
CCN1CC(=O)N(c2ccc(N(C)C)cc2)C1=S | – | 123% | – | 49% | – | -41% | – | –
CCN1CC(=O)N(c2c(Cl)cccc2Cl)C1=S | 57% | 53.4% | 60.2% | 142% | 6.8% | -37% | 0% | -35.8%
CCN1CCCC(=O)N(c2cc(Cl)ccc2C)C1=S | – | 7% | – | 50% | – | 14% | – | –
CN1OCC(=O)N(c2ccc(C(C)(C)C)cc2)C1=S | 62% | 2% | 61.6% | 170% | 2.6% | -51% | 176.5% | -24.6%
CN1CC(=O)N(CCCCc2ccccc2)C1=S | – | -4.3% | – | -21% | – | 41% | – | –
CCN1CC(=O)N(c2ccc3ccccc3c2)C1=S | – | -18.1% | – | 65% | – | -33% | – | –
CN1CC(=O)N(c2ccccc2)C1=S | – | 25% | – | 66% | – | 10% | – | –
